Assay outcomes: PubChem, several laboratories
Compounds with a hit are over-represented: about 1.7% of the library has one in this group of screens.
Rce1 inhib = inhibitors of yeast Ras-converting enzyme. Q03530. yeast membranes, quenched prenylated peptide cleavage fluorescence. calls only. hit rate 0.27% among 290,000;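 active = fall in fluorescence gain of 50% or more versus controls, with final raw signal at or below 3038400; inconclusive = same 50% fall but final raw signal above 3038400; inactive = fall in fluorescence gain under 50%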;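 note: plate controls were neutral control wells for no effect and wells lacking membranes for full effect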
Runt-CBFb FRET = inhibitors of human RUNX1 Runt domain binding to CBFb; AID 1496; Cerulean-Runt/Venus-CBFb FRET ratio 530/480, 1 h; inhibition, % at 20 µM; Q01196+Q13951; hit rate 0.46% among 220,000;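 active = inhibition over about 50% at 20 µM in the single-dose screen, limit read from the data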;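 note: 0% = DMSO wells and 100% = excess unlabeled CBFb competitor control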
Target sequence (Q01196 whole entry, looked up, the tested form may be a part): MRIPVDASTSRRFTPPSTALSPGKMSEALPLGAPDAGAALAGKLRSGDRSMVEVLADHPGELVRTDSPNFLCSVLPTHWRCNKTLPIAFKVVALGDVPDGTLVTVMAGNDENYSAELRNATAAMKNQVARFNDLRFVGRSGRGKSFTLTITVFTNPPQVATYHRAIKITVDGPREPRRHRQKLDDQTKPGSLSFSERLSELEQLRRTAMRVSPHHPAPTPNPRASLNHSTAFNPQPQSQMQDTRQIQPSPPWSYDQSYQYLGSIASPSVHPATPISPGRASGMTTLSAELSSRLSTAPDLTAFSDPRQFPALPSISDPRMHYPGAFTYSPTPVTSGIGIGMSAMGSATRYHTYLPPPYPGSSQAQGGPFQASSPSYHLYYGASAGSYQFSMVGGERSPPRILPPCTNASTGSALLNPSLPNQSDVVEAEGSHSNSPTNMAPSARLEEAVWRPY
Target sequence (Q13951 whole entry, looked up, the tested form may be a part): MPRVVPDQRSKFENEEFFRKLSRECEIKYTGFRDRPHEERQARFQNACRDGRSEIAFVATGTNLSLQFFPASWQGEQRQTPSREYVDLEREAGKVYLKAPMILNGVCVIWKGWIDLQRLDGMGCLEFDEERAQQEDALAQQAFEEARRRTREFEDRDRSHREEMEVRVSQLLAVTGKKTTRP
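Schedule: protein complex preformed 1 h, compound exposure 1 h, room temperature, dark; test system: Cerulean-labeled Runt domain protein; amount: 100 nM per protein; buffer or medium: Tris 50 mM pH 7.5, KCl, K2SO4, 0.01% BSA; read-out: loss of energy transfer signal; detection: FRET fluorescence; controls: 5 µM unlabeled CBFb as full-inhibition high control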
Runt-SMMHC FRET = blocks binding of human RUNX1 Runt domain to CBFb-SMMHC; hit rate 0.74% among 220,000; AID 1434; Cerulean-Runt/Venus-CBFb-SMMHC FRET ratio 530/480, 1 h; inhibition, % at 20 µM; Q01196+Q13951;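 active = mean inhibition across duplicate retests at 20 µM reaching about 50%, limit read from the data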;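 note: 0% = DMSO wells and 100% = wells with excess untagged CBFb-SMMHC; inhibitors lower the FRET ratio by blocking Runt binding to CBFb-SMMHC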
RanGTP-Impb inh = disruptors of Ran-importin-beta complex formation – biochemical, FRET, CFP-Ran, YFP-importin-beta, homogeneous, primary screen. cell-free CFP-Ran/YFP-importin-beta FRET ratio. hit rate 1.1% among 300,000. AID 2216. inhibition, % (no concentration beside the values);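 active = more than half of the replicate wells show a fall in the fluorescence ratio signal beyond about 16%, limit read from the data, passing the limit was not always enough; inconclusive = exactly half of the replicate wells pass the set limit; inactive = fewer than half of replicates pass the limit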;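 note: 0% = DMSO wells and 100% = Ran loaded with GDP instead of GTP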
Vif imaging = HIV Vif inhibition. HEK293T cells, Vif self-association by quenched fluorescence, imaging, 24 h. inhibition, % at 7.49 µM. hit rate 0.35% among 340,000; in the data active = inhibition above about 50%, passing the limit was not always enough; inconclusive = no clear call, values can overlap the other calls; inactive = below about 31%
Active calls of the source: *; i = inactive; ? = inconclusive; / = no result shown; + = active, no number.

SMILES	Rce1 inhib	Runt-CBFb FRET	Runt-SMMHC FRET	RanGTP-Impb inh	Vif imaging
O=C(c1ccccc1)c1ccc(OCC(O)CNCc2ccc(F)cc2)cc1 (stereo unspecified)	i	/	/	-2	-3
COc1ccc(OC)c(/C=N/c2oc(-c3ccco3)c(-c3ccco3)c2C#N)c1	+	5	-18	3	-3
Cn1c(=O)c2cc(NC(=O)NCc3ccc(Cl)cc3Cl)ccc2n1Cc1ccc(F)cc1	/	/	/	/	-7
N#CCCn1cc(C=O)c(-c2cccs2)n1	i	1	-2	1	-13
O=c1[nH]c(CN2CCN(c3ccccc3)CC2)nc2scc(-c3ccccc3)c12	i	-2	-4	-11	-2
CC(=O)Nc1sc2c(c1C#N)CCN(Cc1ccccc1)C2	i	/	/	75*	2
Cc1ccc(S(=O)(=O)N2CCC(C(=O)NCCc3ccc(S(N)(=O)=O)cc3)CC2)cc1	i	2	1	-3	-2
O=C1c2ccccc2C(=O)N1CCc1nc2ccccc2c(=O)n1CCCn1ccnc1	i	0	-2	25*	-2
O=C1c2ccc3c4c(ccc(c24)C(=O)N1c1cccc(O)c1)C(=O)N(c1cccc(O)c1)C3=O	i	2	1	-2	12
CC(=NO)c1ccc2c(c1)C(=NO)c1ccccc1-2	/	/	/	/	-7
CCOc1ccc(Oc2ccc(C(F)(F)F)cc2NC(=O)C2=COCCO2)cc1	/	/	/	/	-3
COc1ccc(/C=C/C2=CC(C)(C)NC(=S)N2)cc1	i	2	2	5	2
Cc1cccc(N(C)S(=O)(=O)c2c(C)[nH]c(C)c2C(=O)N2CCCC2)c1	i	/	/	1	-5
C[C@H](NC(=O)c1nc[nH]c1C(=O)N1CCNCC1)C(=O)OC(C)(C)C	i	/	/	0	4
Cc1ccc(S(=O)(=O)N2CCCCC2)cc1NC(=O)CSc1ncccn1	/	/	/	/	54*
COP(=O)(OC)C(Nc1ccc(C)cc1)c1ccc([N+](=O)[O-])cc1 (stereo unspecified)	i	0	2	-1	-11
CCOC(=O)c1c(NC(=O)C(F)(OC)C(F)(F)F)sc2c1CCN(C)C2 (stereo unspecified)	i	84*	62*	76*	/
COCCn1nnnc1SCC(=O)c1ccccc1	i	84*	-2	0	19
O=C(/C=C/c1c[nH]c2ccccc12)c1ccccc1	i	14	-2	55*	5
CCOc1ccc2nc(NCCCNS(=O)(=O)c3ccc(F)cc3)c(C#N)cc2c1	i	/	/	132*	-6
c1ccn2cc(-c3ccc4c(c3)OCO4)cc2c1	i	59*	92*	-2	0
CCOc1cc(/C=C(\C#N)C(=O)Nc2ccccn2)ccc1O	i	/	/	1	-19
CC1=C(C#N)C(c2ccc(O)cc2)C2=C(CC(C)(C)CC2=O)N1 (stereo unspecified)	i	4	8	-1	-7
COc1cccc(Nc2nc(C)nc3c2oc2ccccc23)c1	+	/	/	1	-10
Nc1ccccc1-c1nc2ccccc2s1	i	22	55*	5	3
SMILES	Rce1 inhib	Runt-CBFb FRET	Runt-SMMHC FRET	RanGTP-Impb inh	Vif imaging
CC(=O)Nc1ccc(N(C(=O)Cc2cccs2)C(C(=O)NC2CCCC2)c2ccncc2)cc1 (stereo unspecified)	i	/	/	-4	6
Cc1nc2ccc(NC(=O)CSc3nnc(C)s3)cc2[nH]1	i	/	/	1	14
Nc1nonc1-n1nnc(C(=O)N/N=C/c2cccc(Cl)c2)c1CSc1ccc(Cl)cc1	+	/	-2	1	18
CCN1CCN(c2ccc(NC(=O)c3cccc(OCc4ccccc4)c3)cc2)CC1	+	3	2	2	-4
O=C(N/N=C/C1CC=CCC1)c1ccc(O)cc1O (stereo unspecified)	+	3	4	4	-16
CN(C[C@H](Cc1ccccc1)N(C[C@H](Cc1ccccc1)N(CC1(c2ccccc2)CC1)N=O)N=O)N=O	i	1	-4	5	-10
O=c1cc(N2CCN(Cc3ccccc3)CC2)[nH]c(=O)n1-c1cccc(C(F)(F)F)c1	i	6	17	41*	/
CCOC(=O)c1ccc(NC(=O)Nc2ncc(Cl)cc2Cl)cc1	i	1	1	-3	/
COC(=O)N1C(=O)[C@](c2ccc(Cl)cc2)(C(C)C)N1C(=O)OC	i	/	/	4	51*
C/C(=N\NC(=O)CC#N)c1ccc(Oc2ccccc2)cc1	i	-1	1	-1	-6
COc1ccc(NC(=O)C2(C)Cc3c(-c4cccc(NC(C)=O)c4)ccnc3O2)cn1 (stereo unspecified)	/	/	/	/	58*
C=C1c2ccccc2O[C@H](C(=O)OCC)[C@H]1OC	/	/	/	/	0
Cc1ccc(OCCCN2C(=O)C(=O)c3cccc(C)c32)cc1	i	-4	-2	0	13
CCNC(=O)NC(=O)CSc1ccc(S(=O)(=O)N2CCCCC2)cn1	/	/	/	/	0
CCCCCCn1c(N(CC)CC)nc2c1c(=O)[nH]c(=O)n2C	i	-1	-2	1	52*
CCOC(=O)/C(C#N)=C/c1cc2ccccc2nc1Cl	i	0	-4	4	/
CCC(C)[C@H]1CNCCN1CCC12CC3CC(CC(C3)C1)C2 (stereo partly specified)	/	/	/	/	-1
CCOC(=O)C1CCN(C(=O)c2ccc(CNS(=O)(=O)c3ccc(OC)cc3)cc2)CC1	i	-5	1	1	2
COc1ccc(-c2cc(C(=O)NCCCN3CCCC3=O)c3ccccc3n2)cc1	+	/	/	-10	2
COc1cccc(/C=c2\s/c(=C/C(=O)c3ccc(C)cc3)[nH]c2=O)c1OC	i	-54	-57	?	11
C=CCOc1ccc(C2C(C#N)=C(N)N(Nc3ccccc3)C3=C2C(=O)CCC3)cc1OC (stereo unspecified)	i	89*	104*	7	/
O=C(CSc1nc2ccccc2s1)N1N=C(c2cccs2)CC1c1ccc(F)cc1 (stereo unspecified)	+	0	5	2	-3
O=C(O)C(Cc1ccc(Cl)cc1)Sc1nc2ccccc2[nH]1 (stereo unspecified)	i	/	/	-2	-6
COc1cc(-c2cc(-c3ccc(O)cc3)nc(N)c2C#N)ccc1O	+	/	/	-3	4
Cc1ccc(C(=O)NC(CCc2ccccc2)C(=O)O)cc1 (stereo unspecified)	/	/	/	/	118*
N=NC(=O)c1ccccc1Nc1c(O)[nH]c2ccccc12	/	/	/	/	-14
